Test results reported in ChEMBL document CHEMBL1125462, “Substituent variation in azabicyclic triazole- and tetrazole-based muscarinic receptor ligands” (J Med Chem, 1992).

Columns and labels:
[1] = molecular target: Muscarinic acetylcholine receptor; experiment: In vitro ability to displace [3H]oxotremorine-M (OXO-M) from rat cerebral cortex muscarinic receptor.; assay type: tissue-based
[2] = molecular target: Muscarinic acetylcholine receptor; experiment: In vitro displacement of [3H]quinuclidinyl benzilate (QNB) from rat cerebral cortex muscarinic receptor.; assay type: tissue-based
[3] = molecular target: Muscarinic acetylcholine receptor; experiment: In vitro ability to displace [3H]quinuclidinyl benzilate (QNB) from rat cerebral cortex Muscarinic acetylcholine receptor; assay type: tissue-based
[4] = molecular target: Muscarinic acetylcholine receptor; experiment: In vitro ability to displace [3H]oxotremorine-M (OXO-M) from rat cerebral cortex Muscarinic acetylcholine receptor; assay type: tissue-based
[5] = molecular target: Muscarinic acetylcholine receptor; experiment: In vitro ability to displace [3H]oxotremorine-M (OXO-M) from rat cerebral cortex muscarinic acetylcholine receptor; assay type: tissue-based
Method in brief: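 Hooded Lister rat cerebral cortex homogenised in ice-cold 50 mM Tris pH 7.7 (at 25 °C), washed by repeated 25000g spins, stored at -20 °C. Incubation buffer with 2 mM MgCl2; 37 °C, 30 min; filtered on GF/B filters presoaked in 0.05% polyethylenamine; scintillation counting. Seven concentrations; geometric mean of at least two separate experiments; IC50 (nM).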

[6] = molecular target: Muscarinic acetylcholine receptor; experiment: In vitro ability to displace [3H]quinuclidinyl benzilate (QNB) from rat cerebral cortex muscarinic acetylcholine receptor; assay type: tissue-based
Method in brief: (§1)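 Washed Hooded Lister rat cerebral cortex membranes (50 mM Tris pH 7.7), diluted from stored stock, incubated with test compound and 0.27 nM [3H]QNB at 37 °C for 30 min. GF/B filtration, ice-cold buffer washes, scintillation counting. Nonspecific binding typically 25% of total. Seven concentrations; geometric mean of separate experiments; IC50 (nM).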

[7] = molecular target: Muscarinic acetylcholine receptor (Rattus norvegicus) (UniProt P08482+P08483+P08485+P08911+P10980); experiment: Ratio of Compound (IC50(nM) of QNB/ IC50(nM) of OXO-M); assay type: protein assay
[8] = molecular target: Muscarinic acetylcholine receptor; experiment: In vitro ability to displace [3H]quinuclidinyl benzilate (QNB) from rat cerebral cortexMuscarinic acetylcholine receptor; assay type: tissue-based, Cerebral cortex; method in brief: as §1

Row | SMILES | IC50 [1] [nM] | IC50 [2] [nM] | also measured
1 | Cn1ncc(C23CCN(CC2)C3)n1 | 35 | 14400 | –
2 | c1nnn(C23CCCN(CC2)C3)n1 (stereo unspecified) | 19 | 7200 | –
3 | Cn1nnc([C@@H]2CN3CC[C@H]2C3)n1 | 325 | 30600 | –
4 | Nc1ncn(C23CCCN(CC2)C3)n1 (stereo unspecified) | 13 | 3900 | –
5 | O=[N+]([O-])c1ncn([C@H]2CN3CC[C@H]2C3)n1 | 4100 | 35600 | –
6 | Cn1nnc(C23CCN(CC2)C3)n1 | 250 | 46700 | –
7 | Brc1nnn(C23CCCN(CC2)C3)n1 (stereo unspecified) | – | – | IC50 [3]: 279 nM; IC50 [4]: 5.5 nM
8 | Clc1nnn(C23CCCN(CC2)C3)n1 (stereo unspecified) | – | – | IC50 [5]: 3.5 nM; IC50 [6]: 332 nM; Ratio [7]: 95
9 | Brc1ncn([C@H]2CN3CC[C@H]2C3)n1 | – | – | IC50 [3]: 3040 nM; IC50 [4]: 31 nM
10 | Nc1nnn(C2CN3CCC2CC3)n1 (stereo unspecified) | 38 | 4400 | –
11 | Cc1nnn(C2CN3CCC2CC3)n1 (stereo unspecified) | 31 | – | –
12 | N#Cc1nnn(C2CN3CCC2CC3)n1 (stereo unspecified) | 1400 | 5200 | –
13 | c1ncn(C23CCCN(CC2)C3)n1 (stereo unspecified) | 12 | 3600 | –
14 | Cc1ncn(C23CCCN(CC2)C3)n1 (stereo unspecified) | 12 | 2100 | –
15 | Nc1nnn(C23CCCN(CC2)C3)n1 (stereo unspecified) | 5.9 | 2670 | –
16 | Nc1nnn([C@H]2CN3CC[C@H]2C3)n1 | 2.6 | 4360 | –
17 | Cc1nnn(C23CCCN(CC2)C3)n1 (stereo unspecified) | 14 | 1925 | –
18 | Cn1ncc([C@H]2CN3CC[C@H]2C3)n1 | 5.4 | 2800 | –
19 | Clc1nnn([C@H]2CN3CC[C@H]2C3)n1 | – | – | IC50 [5]: 7.6 nM; IC50 [6]: 630 nM; Ratio [7]: 83

Row | SMILES | IC50 [1] [nM] | IC50 [2] [nM] | also measured
20 | Ic1nnn(C2CN3CCC2CC3)n1 (stereo unspecified) | – | – | IC50 [5]: 43 nM; IC50 [6]: 216 nM; Ratio [7]: 5
21 | Clc1nnn(C2CN3CCC2CC3)n1 (stereo unspecified) | – | – | IC50 [5]: 27 nM; IC50 [6]: 578 nM; Ratio [7]: 21
22 | Cn1ncc([C@@H]2CN3CC[C@H]2C3)n1 | 16 | 13500 | –
23 | OC(c1ccccc1)(c1ccccc1)c1nnn(C2CN3CCC2CC3)n1 (stereo unspecified) | 3.6 | 2.8 | –
24 | c1nnn([C@H]2CN3CC[C@H]2C3)n1 | 30 | 14300 | –
25 | c1ncn([C@H]2CN3CC[C@H]2C3)n1 | 79 | 38200 | –
26 | Ic1nnn([C@H]2CN3CC[C@H]2C3)n1 | – | – | IC50 [5]: 48 nM; IC50 [6]: 372 nM; Ratio [7]: 8
27 | Cn1ncc(C23CCCN(CC2)C3)n1 (stereo unspecified) | 14 | 3100 | –
28 | Cc1ncn(C23CCN(CC2)C3)n1 | 86 | 14900 | –
29 | Brc1nnn([C@H]2CN3CC[C@H]2C3)n1 | – | – | IC50 [5]: 7.4 nM; IC50 [6]: 822 nM; Ratio [7]: 111
30 | Cc1ncn([C@H]2CN3CC[C@H]2C3)n1 | 17 | 4300 | –
31 | Cc1nnn([C@H]2CN3CC[C@H]2C3)n1 | 4.2 | 1900 | –
32 | Cn1nnc(C23CCCN(CC2)C3)n1 (stereo unspecified) | 100 | 5700 | –
33 | Clc1ncn([C@H]2CN3CC[C@H]2C3)n1 | – | – | IC50 [8]: 1290 nM; IC50 [4]: 14 nM
34 | Nc1ncn([C@H]2CN3CC[C@H]2C3)n1 | 18 | 3600 | –
35 | c1ncn(C23CCN(CC2)C3)n1 | 79 | 39900 | –
36 | Brc1nnn(C2CN3CCC2CC3)n1 (stereo unspecified) | – | – | IC50 [5]: 20 nM; IC50 [6]: 488 nM; Ratio [7]: 25
37 | O=C1CCCN1CC#CCN1CCCC1 | – | – | Ratio [7]: 190
38 | Cn1nnc([C@H]2CN3CC[C@H]2C3)n1 | 11 | 2900 | –
